Assay outcomes: PubChem, NMMLSC
ABCG2 inh: human ABCG2 inhibition, ABCB1 as counter-screen | IgMXP3 cells, JC-1 efflux, flow cytometry | inhibition, % at 6.6 µM | Q9UNQ0 | 0.1% of 190,000 active;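 active means inhibition above 80%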;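 further: 0% = DMSO and 100% = nicardipine control wells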
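material = IgMXP3 (ABCG2) plus far-red-tagged CCRF-Adr (ABCB1) cells | amount = 3 million cells/mL, equal mix of both lines | also added = JC-1 transporter substrate | dosing = one concentration, 6.6 µM final | schedule = 10 min at 25 °C | measured by = flow cytometric JC-1 green MFI at 530 nm | read-out basis = percent efflux inhibition, scaled nicardipine 100% to DMSO 0%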
Efflux pump inh: blocks antifungal efflux pumps in multiplex yeast assay. S. cerevisiae Candida pump triplex, Nile Red efflux. inhibition, % at 10 µM. 0.44% of 330,000 active. AID 485275;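 active means plate passing quality check with inhibition over a set limit, or well fluorescence over plate mean plus 4 SD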;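 further: Nile Red retained in pooled yeast measured as flow cytometry median fluorescence; 0% = buffer negative control and 100% = Enniatin B positive control; higher means more Nile Red kept so more efflux inhibition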
MEKK2mut PB1 HTS: signal of MEK5 binding to mutant human MEKK2 PB1 domain; percent response, % at 10 µM; 0.35% of 290,000 active; bead flow cytometry, Alexa488-MEK5 binding to MEKK2 mutant; in the data active means percent response above about 24%, passing the limit was not always enough
MEKK2wt PB1 HTS: raises or lowers MEK5 binding to wildtype human MEKK2 PB1 domain; Q9Y2U5; bead flow cytometry, Alexa488-MEK5 binding to MEKK2 WT; actives lie on both sides; binding response (% of control), % at 10 µM; 1.1% of 290,000 active; AID 1531; in the data active means binding response below about 67% or above about 130%
MEKK3 PB1 HTS: raises or lowers MEK5 binding to the human MEKK3 PB1 domain. Q99759. bead-based flow cytometry, Alexa488-MEK5 binding to MEKK3; actives lie on both sides; 0 = blocked by unlabeled MEK5, 100 = vehicle. binding response (% of control), % at 10 µM. 1.4% of 290,000 active;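 active means binding response more than 3 SD above or below the average of its plate-row segment, actives on both sides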;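 further: Alexa488 bead fluorescence after subtracting the streptavidin-only scavenger bead signal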
Target sequence (Q99759 whole entry, looked up, the tested form may be a part): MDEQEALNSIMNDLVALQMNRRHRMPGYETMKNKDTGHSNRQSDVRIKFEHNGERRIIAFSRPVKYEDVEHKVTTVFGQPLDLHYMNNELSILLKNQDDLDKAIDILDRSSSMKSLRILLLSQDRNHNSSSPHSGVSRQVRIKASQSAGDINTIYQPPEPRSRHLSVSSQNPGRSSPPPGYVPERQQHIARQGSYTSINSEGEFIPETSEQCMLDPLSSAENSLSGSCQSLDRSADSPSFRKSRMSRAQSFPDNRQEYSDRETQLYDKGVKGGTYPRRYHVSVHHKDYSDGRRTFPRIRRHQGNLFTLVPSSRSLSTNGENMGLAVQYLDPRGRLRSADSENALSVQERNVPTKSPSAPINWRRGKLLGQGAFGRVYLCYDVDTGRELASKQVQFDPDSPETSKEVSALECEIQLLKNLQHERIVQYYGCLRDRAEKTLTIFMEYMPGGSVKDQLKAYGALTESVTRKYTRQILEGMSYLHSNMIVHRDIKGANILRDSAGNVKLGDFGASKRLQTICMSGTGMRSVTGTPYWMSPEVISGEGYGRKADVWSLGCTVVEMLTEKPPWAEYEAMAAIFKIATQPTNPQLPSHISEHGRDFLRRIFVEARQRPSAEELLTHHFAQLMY
ABCB1 inh: inhibitors of human ABCB1 transporter, ABCG2 counter-screen; P08183; CCRF-Adr cells, JC-1 efflux, flow cytometry; inhibition, % at 6.6 µM; 0.067% of 190,000 active; in the data active means inhibition above about 40%;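 further: 0% = vehicle and 100% = reference inhibitor; higher value means more JC-1 retained so stronger ABCB1 efflux block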
An asterisk follows results filed as active; [ ] = dose if it differs, or a comment. An excerpt weighted towards active compounds, which were near 2.5% of everything screened.

Results for Cc1cccc(CC(=O)N2CCCC2)c1 ?
Efflux pump inh: 0.1; MEKK2mut PB1 HTS: 3.0; MEKK2wt PB1 HTS: 103.0; MEKK3 PB1 HTS: 103.0

What do the screens show for `CC(Oc1cccnc1[N+](=O)[O-])C(=O)Nc1ccc(Cl)cn1` (stereo not drawn)?
Efflux pump inh: -0.1

Results for COc1ccc(C(CNC(=O)c2oc3cc(Br)ccc3c2C)N2CCCCC2)cc1 (stereo not drawn) ?
Efflux pump inh: 0.0; MEKK2mut PB1 HTS: 30.0*; MEKK2wt PB1 HTS: 141.0*; MEKK3 PB1 HTS: 107.0

What do the screens show for `O=C(/C=C/c1ccc(Cl)c(Cl)c1)NCCCn1ccnc1`?
Efflux pump inh: -0.2; MEKK2mut PB1 HTS: 13.0; MEKK2wt PB1 HTS: 114.0; MEKK3 PB1 HTS: 101.0

Results for O=C(N/N=C/c1ccncc1)c1cccc(NC(=O)c2ccc(Cl)cc2)c1 ?
ABCG2 inh: 1.5; Efflux pump inh: -0.1; MEKK2mut PB1 HTS: -3.0; MEKK2wt PB1 HTS: 66.0; MEKK3 PB1 HTS: 54.0*[inhibitor]; ABCB1 inh: 0.3

How did O=S(=O)(c1ccccc1)N1N=C(c2ccc(Br)cc2)CC1c1ccco1 (stereo not drawn) do in these assays?
Efflux pump inh: 0.1; MEKK2mut PB1 HTS: 17.0; MEKK2wt PB1 HTS: 17.0*; MEKK3 PB1 HTS: 102.0

How did Cc1ccc(CNC(=O)c2cc3c(s2)CS(=O)(=O)C3)cc1 do in these assays?
Efflux pump inh: 0.0; MEKK2mut PB1 HTS: -17.0; MEKK2wt PB1 HTS: 0.0*[inhibitor]; MEKK3 PB1 HTS: 2.0*[inhibitor]

What do the screens show for `Cc1ccc(-c2cc(C(=O)NCCCN3CCOCC3)c3ccccc3n2)cc1`?
Efflux pump inh: 0.0

What do the screens show for `C/C(=N/NC(=O)c1cccs1)c1c(C)[nH]n(-c2nc3ccccc3s2)c1=O`?
ABCG2 inh: -0.8; Efflux pump inh: 0.0; MEKK2mut PB1 HTS: -1.0; MEKK2wt PB1 HTS: 100.0; MEKK3 PB1 HTS: 139.0*; ABCB1 inh: -0.4

How did COC(=O)c1ccc(NC(=O)CSc2nncn2-c2ccccn2)cc1 do in these assays?
Efflux pump inh: -0.6; MEKK2mut PB1 HTS: -24.0; MEKK2wt PB1 HTS: -11.0*[inhibitor]; MEKK3 PB1 HTS: 0.0*[inhibitor]

Results for COc1ccc(Nc2nnc(Cc3ccc(Cl)cc3)c(=O)[nH]2)c(OC)c1 ?
ABCG2 inh: 2.5; Efflux pump inh: -0.1; MEKK2mut PB1 HTS: 3.0; MEKK2wt PB1 HTS: 99.0; MEKK3 PB1 HTS: 101.0; ABCB1 inh: 0.6

What do the screens show for `CCN(c1ccc(OC)cc1)S(=O)(=O)c1ccc2c(c1)CC(C)N2C(=O)C1CC1` (stereo not drawn)?
Efflux pump inh: 0.1; MEKK2mut PB1 HTS: 2.0; MEKK2wt PB1 HTS: 104.0; MEKK3 PB1 HTS: 101.0

How did CCc1nnc2c(NCCc3ccccc3)nc3ccccc3n12 do in these assays?
Efflux pump inh: -0.2; MEKK2mut PB1 HTS: 8.0; MEKK2wt PB1 HTS: 108.0; MEKK3 PB1 HTS: 102.0

How did Cc1ccc(C)c(N2CCN(CCCNC(=O)CCC(=O)N3CCOc4ccc(Cl)cc43)CC2)c1 do in these assays?
Efflux pump inh: -0.2; MEKK2mut PB1 HTS: 16.0; MEKK2wt PB1 HTS: 150.0*; MEKK3 PB1 HTS: 107.0

What do the screens show for `O=C(O)CCC(=O)N1N=C(c2ccccc2)CC1c1ccc2nccnc2c1` (stereo not drawn)?
ABCG2 inh: 0.7; Efflux pump inh: 0.1; MEKK2mut PB1 HTS: 0.0; MEKK2wt PB1 HTS: 104.0; MEKK3 PB1 HTS: 106.0; ABCB1 inh: 0.1

Results for CC1=Nc2ccccc2/C1=C\c1nc(-c2ccccc2)oc1O ?
ABCG2 inh: 2.1; Efflux pump inh: -0.1; MEKK2mut PB1 HTS: 6.0; MEKK2wt PB1 HTS: 4.0*; MEKK3 PB1 HTS: 95.0; ABCB1 inh: 1.3

What do the screens show for `O=C(Oc1ccc(/C=N/NC(=O)c2ccccc2O)cc1)c1ccccc1`?
ABCG2 inh: 12.2; Efflux pump inh: 0.0; MEKK2mut PB1 HTS: 3.0; MEKK2wt PB1 HTS: 98.0; MEKK3 PB1 HTS: 103.0; ABCB1 inh: 0.1

What do the screens show for `CC(=O)c1ccc(NC(=O)C(C)N2CCN(C/C=C/c3ccccc3)CC2)cc1` (stereo not drawn)?
ABCG2 inh: 11.9; Efflux pump inh: 0.1; MEKK2mut PB1 HTS: active; MEKK2wt PB1 HTS: 120.0; MEKK3 PB1 HTS: 191.0*; ABCB1 inh: 7.4

What do the screens show for `O=C(Cn1c(=O)c2cccn2c2ccc(F)cc21)NCCCN1CCN(c2ccccc2F)CC1`?
Efflux pump inh: 0.0; MEKK2mut PB1 HTS: 27.0*; MEKK2wt PB1 HTS: 156.0*; MEKK3 PB1 HTS: 108.0

What do the screens show for `Cc1cc(C)nc(NC(=NCCc2c[nH]c3ccccc23)NC(=O)Nc2ccc(Cl)c(Cl)c2)n1`?
ABCG2 inh: -5.1; Efflux pump inh: -0.4; MEKK2mut PB1 HTS: 47.0; MEKK2wt PB1 HTS: 49.0*; MEKK3 PB1 HTS: 109.0; ABCB1 inh: -0.2

What do the screens show for `COc1ccc(/C=N/NC(=O)CCn2cnc(-c3ccccc3)c2-c2ccccc2)cc1`?
ABCG2 inh: 3.0; Efflux pump inh: 0.1; MEKK2mut PB1 HTS: 2.0; MEKK2wt PB1 HTS: 106.0; MEKK3 PB1 HTS: 150.0*; ABCB1 inh: 1.3

What do the screens show for `COc1ccc(NCc2ccc(OC)c(OC)c2)cc1`?
ABCG2 inh: 7.1; Efflux pump inh: 7.5*; MEKK2mut PB1 HTS: 8.0; MEKK2wt PB1 HTS: 110.0; MEKK3 PB1 HTS: 103.0; ABCB1 inh: 1.2

How did CCN(CC)CCN(C(=O)c1ccc(S(=O)(=O)N(CC)c2ccccc2)cc1)c1nc2c(OC)ccc(OC)c2s1 do in these assays?
Efflux pump inh: 0.4; MEKK2mut PB1 HTS: 28.0*; MEKK2wt PB1 HTS: 157.0*; MEKK3 PB1 HTS: 106.0

How did CC(C(=O)NCCS(=O)(=O)c1ccc(Cl)cc1)S(=O)(=O)c1ccc(Cl)cc1 (stereo not drawn) do in these assays?
ABCG2 inh: 1.8; Efflux pump inh: 0.2; MEKK2mut PB1 HTS: 2.0; MEKK2wt PB1 HTS: 104.0; MEKK3 PB1 HTS: 108.0; ABCB1 inh: 1.0

How did COc1ccc2sc(/C=C/c3ccccc3O)[n+](C)c2c1 do in these assays?
ABCG2 inh: 1.1; MEKK2mut PB1 HTS: 19.0; MEKK2wt PB1 HTS: 4.0*; MEKK3 PB1 HTS: 94.0; ABCB1 inh: 0.9

How did CCN(CC)S(=O)(=O)c1ccc2oc(C(=O)NC(C)C)c(C)c2c1 do in these assays?
ABCG2 inh: 93.7*; Efflux pump inh: 0.3; MEKK2mut PB1 HTS: 3.0; MEKK2wt PB1 HTS: 108.0; MEKK3 PB1 HTS: 111.0; ABCB1 inh: 8.7

Results for CCOC(=O)c1cc2sccc2n1CC(=O)O ?
ABCG2 inh: 0.8; Efflux pump inh: 0.0; MEKK2mut PB1 HTS: 5.0; MEKK2wt PB1 HTS: 106.0; MEKK3 PB1 HTS: 108.0; ABCB1 inh: 1.6

What do the screens show for `O=C(Cn1cccc1C(=O)c1ccccc1)NCCCN1CCOCC1`?
ABCG2 inh: 1.6; Efflux pump inh: 0.1; MEKK2mut PB1 HTS: -5.0; MEKK2wt PB1 HTS: 94.0; MEKK3 PB1 HTS: 95.0; ABCB1 inh: 0.4

How did O=C(O)/C=C/C(=O)Nc1ccc(OC(F)(F)F)cc1 do in these assays?
Efflux pump inh: 0.0; MEKK2mut PB1 HTS: 2.0; MEKK2wt PB1 HTS: -3.0*; MEKK3 PB1 HTS: 105.0

Results for CCc1cc(=O)n2c([nH]c3ccccc32)c1C#N ?
ABCG2 inh: 6.1; Efflux pump inh: 0.0; MEKK2mut PB1 HTS: 3.0; MEKK2wt PB1 HTS: 0.0*; MEKK3 PB1 HTS: 101.0; ABCB1 inh: 0.7
